According to ChEMBL document CHEMBL2390920, “8-Benzamidochromen-4-one-2-carboxylic acids: potent and selective agonists for the orphan G protein-coupled receptor GPR35” (J Med Chem, 2013):
Blank lines part the entries; values can stand above or below the molecule they belong to.

How the values were obtained:
[1] = target: T1, G-protein coupled receptor 55 (Homo sapiens, UniProt Q9Y2T6); experiment: Antagonist activity at human GPR55 expressed in CHO cells assessed as inhibition of lysophosphotidylinositol-induced beta-arrestin recruitment preincubated for 30 mins followed by lysophosphotidylinositol induction by beta-galactosidase reporter gene assay; type: functional, cell-based
T1 sequence (Q9Y2T6 whole entry): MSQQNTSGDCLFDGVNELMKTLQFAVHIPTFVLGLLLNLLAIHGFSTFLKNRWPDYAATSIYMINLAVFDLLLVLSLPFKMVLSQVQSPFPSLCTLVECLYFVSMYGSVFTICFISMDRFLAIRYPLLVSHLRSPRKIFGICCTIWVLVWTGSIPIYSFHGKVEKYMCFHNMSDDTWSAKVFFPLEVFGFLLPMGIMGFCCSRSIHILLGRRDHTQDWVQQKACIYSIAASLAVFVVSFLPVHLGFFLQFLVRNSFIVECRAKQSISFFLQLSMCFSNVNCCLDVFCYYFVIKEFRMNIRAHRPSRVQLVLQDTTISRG
In short: (§1)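 Human GPR55 PathHunter CHO cells were preincubated 30 min with compound, then stimulated with LPI (final 1 µM). After 90 min, detection reagent was added and luminescence read 60 min later. Screening was at 10 µM; full concentration-inhibition curves were run for selected compounds to give IC50.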

[2] = target: T1, G-protein coupled receptor 55; experiment: Agonist activity at human GPR55 expressed in CHO cells assessed as induction of beta-arrestin recruitment at 10 uM after 90 mins by beta-galactosidase reporter gene assay relative to lysophosphotidylinositol; type: functional, cell-based
In short: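 Human GPR55 PathHunter CHO cells, 20000 cells/well seeded the day before, received test compound at 10 µM (final DMSO ≤1%) for 90 min. Detection reagent was then added and luminescence read after 60 min. Signal was normalized to that of 1 µM LPI.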

[3] = target: G protein-coupled receptor GPR35 (Rattus norvegicus) (UniProt Q33BM1); experiment: Agonist activity at rat GPR35 expressed in CHO cells assessed as induction of beta-arrestin recruitment at 10 uM after 90 mins by beta-galactosidase reporter gene assay relative to zaprinast; type: cell-based
Sequence of G protein-coupled receptor GPR35 (Rattus norvegicus) (Q33BM1 as listed by the source): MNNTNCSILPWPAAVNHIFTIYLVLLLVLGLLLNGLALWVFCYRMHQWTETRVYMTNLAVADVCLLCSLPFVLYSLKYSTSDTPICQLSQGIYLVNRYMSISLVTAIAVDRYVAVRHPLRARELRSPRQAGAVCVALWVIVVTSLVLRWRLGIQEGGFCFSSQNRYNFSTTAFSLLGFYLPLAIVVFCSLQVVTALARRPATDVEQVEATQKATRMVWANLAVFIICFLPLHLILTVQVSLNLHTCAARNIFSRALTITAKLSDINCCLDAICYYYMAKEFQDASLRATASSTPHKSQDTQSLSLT
In short: (§2)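 Rat GPR35 expressed by transfecting a parental CHO β-arrestin-EA line; cells seeded at 20000/well the day before. Compounds (final DMSO ≤1%) were incubated 90 min, followed by detection reagent and a luminescence read after 60 min.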

[4] = target: G protein-coupled receptor GPR35 (Rattus norvegicus, UniProt Q33BM1); experiment: Agonist activity at rat GPR35 expressed in CHO cells assessed as induction of beta-arrestin recruitment after 90 mins by beta-galactosidase reporter gene assay; type: cell-based; in short: as §2
Sequence of G protein-coupled receptor GPR35 (Q33BM1 whole entry): as the sequence (Q33BM1 as listed by the source) above

[5] = target: G-protein coupled receptor 35 (Mus musculus) (UniProt Q9ES90); experiment: Agonist activity at mouse GPR35 expressed in CHO cells assessed as induction of beta-arrestin recruitment at 10 uM after 90 mins by beta-galactosidase reporter gene assay relative to zaprinast; type: cell-based
Sequence of G-protein coupled receptor 35 (Mus musculus) (Q9ES90 whole entry): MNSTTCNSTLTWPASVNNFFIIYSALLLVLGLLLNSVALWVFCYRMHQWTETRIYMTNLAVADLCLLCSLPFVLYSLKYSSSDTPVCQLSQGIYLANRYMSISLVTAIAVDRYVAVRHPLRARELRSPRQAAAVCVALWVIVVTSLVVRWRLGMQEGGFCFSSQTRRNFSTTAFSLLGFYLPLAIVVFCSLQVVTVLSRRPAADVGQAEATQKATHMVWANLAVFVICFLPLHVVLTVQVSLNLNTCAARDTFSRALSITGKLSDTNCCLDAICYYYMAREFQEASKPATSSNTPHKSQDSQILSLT
In short: (§3)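 Mouse GPR35 introduced by transfection into a CHO β-arrestin-EA line; 20000 cells/well plated the day prior. After 90 min of compound exposure (final DMSO ≤1%), detection reagent was added and luminescence read after 60 min.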

[6] = target: G-protein coupled receptor 35 (Mus musculus, UniProt Q9ES90); experiment: Agonist activity at mouse GPR35 expressed in CHO cells assessed as induction of beta-arrestin recruitment after 90 mins by beta-galactosidase reporter gene assay; type: cell-based; in short: as §3
Sequence of G-protein coupled receptor 35 (Mus musculus, UniProt Q9ES90) (Q9ES90 whole entry): as above

[7] = target: T2, G-protein coupled receptor 35 (Homo sapiens, UniProt Q9HC97); experiment: Agonist activity at human GPR35 expressed in CHO cells assessed as induction of beta-arrestin recruitment at 10 uM after 90 mins by beta-galactosidase reporter gene assay relative to zaprinast; type: cell-based
T2 sequence (Q9HC97 whole entry, the tested form may be a part): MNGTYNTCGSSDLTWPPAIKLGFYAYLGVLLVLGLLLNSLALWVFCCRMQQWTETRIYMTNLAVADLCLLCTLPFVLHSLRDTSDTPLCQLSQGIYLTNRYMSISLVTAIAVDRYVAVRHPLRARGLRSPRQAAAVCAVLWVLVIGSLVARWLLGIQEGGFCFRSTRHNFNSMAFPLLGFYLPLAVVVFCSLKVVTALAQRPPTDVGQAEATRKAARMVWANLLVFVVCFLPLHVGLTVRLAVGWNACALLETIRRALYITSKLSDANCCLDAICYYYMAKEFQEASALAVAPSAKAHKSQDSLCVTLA
In short: (§4)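 PathHunter enzyme-fragment complementation in CHO cells stably expressing β-arrestin-EA and tagged human GPR35, seeded at 20000 cells/well the day before. DMSO dilutions were further diluted 1:10 (final DMSO ≤1%). Cells were incubated 90 min, then detection reagent was added and luminescence read after 60 min.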

[8] = target: T2, G-protein coupled receptor 35; experiment: Agonist activity at human GPR35 expressed in CHO cells assessed as induction of beta-arrestin recruitment after 90 mins by beta-galactosidase reporter gene assay; type: cell-based; in short: as §4
[9] = target: T1, G-protein coupled receptor 55; experiment: Antagonist activity at human GPR55 expressed in CHO cells assessed as inhibition of lysophosphotidylinositol-induced beta-arrestin recruitment at 10 uM preincubated for 30 mins followed by lysophosphotidylinositol induction by beta-galactosidase reporter gene assay relative to control; type: functional, cell-based; in short: as §1
[10] = target: T2, G-protein coupled receptor 35; experiment: Agonist activity at human GPR35b expressed in CHO cells assessed as induction of beta-arrestin recruitment at 10 uM after 90 mins by beta-galactosidase reporter gene assay relative to zaprinast; type: cell-based
In short: (§5)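 CHO β-arrestin-EA parental line transfected with human GPR35b, seeded at 20000 cells/well the day before. Compounds in DMSO were diluted 1:10 in medium or PBS (final DMSO ≤1%). After 90 min of incubation, detection reagent was added and luminescence measured 60 min later. Screening was at 10 µM.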

[11] = target: T2, G-protein coupled receptor 35; experiment: Agonist activity at human GPR35b expressed in CHO cells assessed as induction of beta-arrestin recruitment after 90 mins by beta-galactosidase reporter gene assay; type: cell-based; in short: as §5
[12] = target: G-protein coupled receptor 35 (Mus musculus) (UniProt Q9ES90); experiment: Agonist activity at mouse GPR35 expressed in CHO cells assessed as induction of beta-arrestin recruitment at 10 uM after 90 mins by beta-galactosidase reporter gene assay; type: cell-based; in short: as §3
[13] = target: T2, G-protein coupled receptor 35; experiment: Agonist activity at human GPR35 expressed in CHO cells assessed as induction of beta-arrestin recruitment at 10 uM after 90 mins by beta-galactosidase reporter gene assay; type: cell-based; in short: as §4
[14] = species: Homo sapiens; experiment: Selectivity ratio of IC50 for human GPR55 to EC50 for human GPR35
[15] = target: G protein-coupled receptor GPR35 (Rattus norvegicus) (UniProt Q33BM1); experiment: Agonist activity at rat GPR35 expressed in CHO cells assessed as induction of beta-arrestin recruitment at 10 uM after 90 mins by beta-galactosidase reporter gene assay; type: cell-based; in short: as §2
[16] = Stability of the compound in aceronitrile/water at pH 8 at 1.2 mM after 2 to 4 days by LC-MS analysis in presence of ammonia and ammonium acetate; type: physicochemical; conditions: buffer, pH 8, 1200 µM
In short: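 Solution of compound at 1.20 mM in 1:1 acetonitrile/water at pH 8.0, containing ammonia ([…]) and ammonium acetate (2 mM); sample then analysed by LC-MS.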

[17] = Stability of the compound in aceronitrile/water at pH 5.5 at 1.2 mM after 4 hrs by LC-MS analysis; type: physicochemical; conditions: buffer, pH 5.5, 4 h, 1200 µM
In short: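 Compound dissolved at 1.20 mM in 1:1 acetonitrile/water at pH 5.5 with no added acid, base or salt; sample then analysed by LC-MS.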

[18] = Stability of the compound in aceronitrile/water at pH 3.5 at 1.2 mM after 90 mins by LC-MS analysis in presence of acetic acid and ammonium acetate; type: physicochemical; conditions: buffer, pH 3.5, 1.5 h, 1200 µM
In short: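 Compound prepared at 1.20 mM in 1:1 acetonitrile/water adjusted to pH 3.5, containing acetic acid (300 mM) and ammonium acetate (2 mM); sample then analysed by LC-MS.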

[19] = target: T3, Aryl hydrocarbon receptor (Homo sapiens, UniProt P35869); experiment: Activation of AHR (unknown origin)
T3 sequence (P35869 whole entry): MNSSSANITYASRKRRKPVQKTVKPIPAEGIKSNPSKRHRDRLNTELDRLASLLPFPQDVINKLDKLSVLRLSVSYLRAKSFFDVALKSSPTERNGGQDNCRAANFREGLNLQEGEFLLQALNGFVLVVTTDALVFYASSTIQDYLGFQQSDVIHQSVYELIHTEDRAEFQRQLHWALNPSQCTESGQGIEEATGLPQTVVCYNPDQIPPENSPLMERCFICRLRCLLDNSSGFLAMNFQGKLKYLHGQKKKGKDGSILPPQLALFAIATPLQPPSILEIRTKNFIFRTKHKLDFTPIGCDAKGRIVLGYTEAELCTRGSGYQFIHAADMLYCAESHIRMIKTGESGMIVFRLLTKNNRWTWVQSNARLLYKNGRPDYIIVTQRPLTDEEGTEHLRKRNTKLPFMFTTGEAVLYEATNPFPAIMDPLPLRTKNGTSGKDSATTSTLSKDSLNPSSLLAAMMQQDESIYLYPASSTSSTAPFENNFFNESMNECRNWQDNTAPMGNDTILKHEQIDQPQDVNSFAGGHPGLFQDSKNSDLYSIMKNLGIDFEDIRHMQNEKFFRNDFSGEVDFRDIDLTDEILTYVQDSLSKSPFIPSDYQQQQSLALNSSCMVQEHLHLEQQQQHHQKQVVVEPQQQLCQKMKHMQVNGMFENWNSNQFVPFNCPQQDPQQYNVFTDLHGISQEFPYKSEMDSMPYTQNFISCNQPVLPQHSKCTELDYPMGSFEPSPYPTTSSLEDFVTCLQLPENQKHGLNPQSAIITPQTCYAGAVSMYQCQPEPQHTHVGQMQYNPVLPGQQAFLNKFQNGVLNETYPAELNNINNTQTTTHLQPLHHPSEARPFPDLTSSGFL

[20] = target: Neuronal acetylcholine receptor subunit alpha-7 (Homo sapiens, UniProt P36544); experiment: Inhibition of alpha7 nAChR (unknown origin)
Sequence of Neuronal acetylcholine receptor subunit alpha-7 (P36544 whole entry): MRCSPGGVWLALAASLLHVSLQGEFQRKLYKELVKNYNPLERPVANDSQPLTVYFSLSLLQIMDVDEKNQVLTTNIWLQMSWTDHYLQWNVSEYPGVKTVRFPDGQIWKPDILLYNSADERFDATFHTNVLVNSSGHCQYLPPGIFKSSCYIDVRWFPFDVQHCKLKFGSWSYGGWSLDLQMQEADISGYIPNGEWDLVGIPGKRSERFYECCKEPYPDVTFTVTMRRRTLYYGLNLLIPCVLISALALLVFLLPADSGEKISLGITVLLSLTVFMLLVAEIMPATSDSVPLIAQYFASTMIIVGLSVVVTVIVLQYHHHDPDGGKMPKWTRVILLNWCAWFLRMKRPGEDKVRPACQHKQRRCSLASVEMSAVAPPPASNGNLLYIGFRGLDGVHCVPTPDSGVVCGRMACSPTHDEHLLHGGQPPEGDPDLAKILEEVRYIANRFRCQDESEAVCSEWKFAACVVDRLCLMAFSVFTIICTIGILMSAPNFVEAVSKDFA

[21] = target: Glutamate [NMDA] receptor; experiment: Inhibition of NMDA receptor (unknown origin); set-up: species or system Homo sapiens
[22] = target: GABA-A receptor; agonist GABA site; experiment: Inhibition of GABAA receptor (unknown origin); type: protein-complex assay, Homo sapiens
[23] = Inhibition of AMPA receptor (unknown origin); set-up: species or system Homo sapiens
[24] = Inhibition of PDE (unknown origin); set-up: species or system Homo sapiens
[25] = Inhibition of chloride channel (unknown origin); set-up: species or system Homo sapiens

SMILES: COc1ccc(C(=O)Nc2cc(Br)cc3c(=O)cc(C(=O)O)oc23)cn1
IC50 [1]: 6.2 µM
Activity [2]: 9%
Emax [3]: 94%
EC50 [4]: 0.991 µM
Emax [5]: 64%
EC50 [6]: 4.98 µM
Emax [7]: 117%
EC50 [8]: 0.0305 µM

SMILES: COc1ccc(C(=O)Nc2cc(Br)cc3c(=O)cc(C(=O)O)oc23)cc1OC
inhibition [9]: 45%
Activity [2]: -12%
Emax [10]: 101%
EC50 [11]: 0.628 µM
Emax [3]: 106%
EC50 [4]: 1.3 µM
Emax [5]: 73%
EC50 [6]: 6.4 µM
Emax [7]: 102%
EC50 [8]: 0.425 µM

SMILES: COc1ccc(C(=O)Nc2cc(Br)cc3c(=O)cc(C(=O)O)oc23)c(Cl)c1
Ratio IC50/EC50 [14]: > 1700
IC50 [1]: 21.7 µM
Activity [2]: 10%
Emax [10]: 129%
EC50 [11]: 0.0147 µM
Emax [3]: 81%
EC50 [4]: 4.17 µM
Activity [12]: 35%
Emax [7]: 120%
EC50 [8]: 0.0111 µM

SMILES: COc1ccc(C(=O)Nc2cc(Br)cc3c(=O)cc(C(=O)O)oc23)cc1
Ratio IC50/EC50 [14]: > 1700
IC50 [1]: 21.7 µM
Activity [2]: 0%
Emax [10]: 136%
EC50 [11]: 0.0221 µM
Emax [3]: 88%
EC50 [4]: 1.4 µM
Activity [12]: 36%
Emax [7]: 121%
EC50 [8]: 0.0121 µM
Stability [16]: Stable
Stability [17]: Stable
Stability [18]: Stable

SMILES: O=C(O)c1cc(=O)c2ccccc2[nH]1 [TRANSTORINE]
EC50 [19]: 0.3 µM
IC50 [20]: 7 µM
IC50 [21]: 15 µM
IC50 [22]: 2900 µM
IC50 [23]: 10 µM
EC50 [4]: 66 µM
EC50 [8]: 217 µM

SMILES: COc1ccc(C(=O)Nc2cccc3c(=O)cc(C(=O)O)oc23)cc1
inhibition [9]: -3%
Activity [2]: 0%
Emax [10]: 115%
EC50 [11]: 0.472 µM
Emax [3]: 85%
EC50 [4]: 2.16 µM
Emax [5]: 66%
EC50 [6]: 5.03 µM
Emax [7]: 104%
EC50 [8]: 0.346 µM

SMILES: COc1ccc(C(=O)Nc2cc(Br)cc3c(=O)cc(C(=O)O)oc23)nc1
IC50 [1]: 8.92 µM
Activity [2]: 4%
Emax [3]: 68%
EC50 [4]: 1.54 µM
Activity [12]: 27%
Emax [7]: 115%
EC50 [8]: 0.144 µM

SMILES: Nc1cccc2c(=O)cc(C(=O)O)oc12
inhibition [9]: 19%
Activity [2]: -11%
Activity [15]: 40%
Activity [12]: 4%
Activity [13]: 2%

Continued, values first:

inhibition [9]: 21%
Activity [2]: 10%
Emax [3]: 80%
EC50 [4]: 3.61 µM
Activity [12]: 13%
Activity [13]: 4%
SMILES: CCCOc1ccc(C(=O)Nc2cccc3c(=O)cc(C(=O)O)oc23)cc1

inhibition [9]: 24%
Activity [2]: -5%
Activity [15]: 48%
Activity [12]: 13%
Activity [13]: 10%
SMILES: O=C(Nc1cccc2c(=O)cc(C(=O)O)oc12)c1ccc(OCC2CC2)cc1

IC50 [1]: 29.1 µM
Activity [2]: 6%
Activity [15]: 46%
Emax [5]: 79%
EC50 [6]: 2.99 µM
Emax [7]: 125%
EC50 [8]: 4.67 µM
SMILES: O=C(Nc1cccc2c(=O)cc(C(=O)O)oc12)c1ccc2ccccc2c1

Ki [24]: 0.0008 µM
IC50 [25]: 5 µM
Emax [3]: 104%
EC50 [4]: 0.986 µM
Emax [5]: 102%
EC50 [6]: 4.84 µM
Emax [7]: 119%
EC50 [8]: 1.26 µM
SMILES: O=C(O)c1cc(=O)c2c(OCC(O)COc3cccc4oc(C(=O)O)cc(=O)c34)cccc2o1 [CROMOLYN SODIUM]

inhibition [9]: 31%
Activity [2]: -6%
Activity [15]: 41%
Emax [5]: 65%
EC50 [6]: 3.59 µM
Emax [7]: 81%
EC50 [8]: 1.34 µM
SMILES: O=C(Nc1cccc2c(=O)cc(C(=O)O)oc12)c1ccc2ccccc2n1
